Reference: ChEMBL document CHEMBL4834420, “Projected Dose Optimization of Amino- and Hydroxypyrrolidine Purine PI3Kδ Immunomodulators” (J Med Chem, 2021)
In brackets after ≈: the same amount, converted by molar mass.

Legend:
[1] = Unbound Cmax in C57BL/6 mouse at 100 mg/kg; type: ADME, organism-based; details: in vivo
Method in brief: (§1)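 C57BL/6-Foxp3-GFP reporter mice were dosed at 30 and 100 mg/kg/day for up to 7 days, with exposure determined at 100 mg/kg. The unbound Cmax and trough values were derived from total plasma levels. Treg readout was bioluminescence imaging 10 min after 3 mg luciferin ip, reported as radiance in photons/s/cm²/steradian.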

[2] = Dissociation constant, pKa of compound; type: physicochemical
[3] = Intrinsic clearance in Beagle dog at 0.25 mg/kg, iv or 0.5 mg/kg, po; type: ADME, organism-based, Canis lupus familiaris; details: in vivo
[4] = Half-life in Beagle dog; type: ADME, Canis lupus familiaris; details: in vivo
[5] = Trough plasma concentration Brown Norway rat at 10 mg/kg, po; type: ADME, organism-based; details: in vivo, read-out: Cmin
[6] = Cmax in C57BL/6 mouse at 100 mg/kg; type: ADME, organism-based; parameters: dose 100 mg/kg; details: in vivo
[7] = AUC in C57BL/6 mouse at 100 mg/kg; type: ADME, organism-based; parameters: dose 100 mg/kg; details: in vivo
[8] = Unbound trough plasma concentration C57BL/6 mouse at 100 mg/kg; type: ADME, organism-based; details: in vivo; method in brief: as §1
[9] = Solubility of the compound at pH 7.4; type: physicochemical; details: buffer
[10] = Volume of distribution in Beagle dog; type: ADME, Canis lupus familiaris; details: in vivo
P-gp (MDR1) = assay: Efflux ratio of apparent permeability from basolateral to apical side over apical to basolateral side in dog MDCK2 cells expressing MDR1 PGP; type: ADME, cell-based, Canis lupus familiaris, MDCKII-MDR1; details: MDCK-MDR1
[11] = Protein binding in Beagle dog plasma; type: ADME, cell-free, Canis lupus familiaris; details: read-out: PPB (converted)
[12] = Intrinsic clearance in rat hepatocytes; type: ADME, cell-based, Hepatocyte; details: read-out: CLH
[13] = Intrinsic clearance in human hepatocytes; type: ADME, cell-based, Hepatocyte
[14] = Intrinsic clearance in C57BL/6 mouse at 1 mg/kg, iv or 3 mg/kg, po; type: ADME, organism-based; details: in vivo
Rattus norvegicus = assay: Immunomodulatory activity in ovalbumin induced Brown Norway rat allergic rhinitis model assessed as reduction in BAL count at 10 mg/kg, po administered for 2 days and treated with ovalbumin after 1 hr post second dose; type: functional; parameters: scale not given: the % may be the effect or the level left; details: time 2 day
Method in brief: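 Brown Norway rats were presensitized with ovalbumin, 0.020 mg ip daily for 14 days. They then received compound orally for 2 days (0.3–30 mg/kg range studied). Ovalbumin challenge came 1 h after the second dose. Eosinophil cell count in bronchoalveolar lavage was assessed 48 h later.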

[15] = Apparent permeability in pig LLC-PK1 cells; type: ADME, cell-based, Sus scrofa
BCRP = assay: Efflux ratio of apparent permeability from basolateral to apical side over apical to basolateral side in MDCK2 cells expressing BCRP; type: ADME, cell-based, Canis lupus familiaris, MDCK-II; details: dog
[16] = Inhibition of rat PI3Kdelta
[17] = target: T1, Phosphatidylinositol 4,5-bisphosphate 3-kinase catalytic subunit delta isoform (Homo sapiens, UniProt O00329); assay: Inhibition of PI3Kdelta in human whole blood assessed as reduction in antihuman IgE antibody-stimulated CD63 expression preincubated for 30 mins followed by antihuman IgE antibody stimulation and measured after 20 mins by FACS analysis; type: tissue-based
T1 sequence (O00329 whole entry): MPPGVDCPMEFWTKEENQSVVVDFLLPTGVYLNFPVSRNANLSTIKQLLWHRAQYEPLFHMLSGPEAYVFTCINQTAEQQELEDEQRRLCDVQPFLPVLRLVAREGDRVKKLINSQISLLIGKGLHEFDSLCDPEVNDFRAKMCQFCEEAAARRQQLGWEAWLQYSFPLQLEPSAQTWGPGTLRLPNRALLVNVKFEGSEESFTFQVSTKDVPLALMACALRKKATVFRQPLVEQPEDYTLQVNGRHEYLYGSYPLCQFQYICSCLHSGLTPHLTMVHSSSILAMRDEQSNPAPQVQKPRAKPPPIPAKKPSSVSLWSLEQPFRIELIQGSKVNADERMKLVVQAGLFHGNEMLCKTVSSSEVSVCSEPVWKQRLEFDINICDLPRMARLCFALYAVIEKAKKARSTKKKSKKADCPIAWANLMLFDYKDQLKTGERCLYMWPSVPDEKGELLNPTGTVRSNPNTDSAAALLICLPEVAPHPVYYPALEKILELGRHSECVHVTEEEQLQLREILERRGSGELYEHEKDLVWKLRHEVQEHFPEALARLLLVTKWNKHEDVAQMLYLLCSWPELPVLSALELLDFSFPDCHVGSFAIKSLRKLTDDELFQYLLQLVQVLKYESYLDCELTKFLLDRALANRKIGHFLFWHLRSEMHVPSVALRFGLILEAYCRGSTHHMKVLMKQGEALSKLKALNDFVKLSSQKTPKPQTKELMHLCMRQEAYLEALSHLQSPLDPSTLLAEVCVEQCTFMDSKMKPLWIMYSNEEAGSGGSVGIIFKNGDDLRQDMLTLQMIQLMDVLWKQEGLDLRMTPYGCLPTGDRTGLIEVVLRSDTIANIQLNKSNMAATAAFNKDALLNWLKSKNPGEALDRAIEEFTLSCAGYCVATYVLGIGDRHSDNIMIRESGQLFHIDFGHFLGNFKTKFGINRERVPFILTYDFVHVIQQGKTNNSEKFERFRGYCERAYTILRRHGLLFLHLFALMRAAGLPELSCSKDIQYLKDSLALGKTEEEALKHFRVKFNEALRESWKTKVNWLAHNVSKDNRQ
Method in brief: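 Blood from healthy human volunteer donors, pre-incubated with compound (DMSO, varying concentrations) for 30 min at 37 °C. Basotest reagent B added for 30 min at 37 °C, then goat anti-human IgE (50 ng/mL in reagent A before addition) for 20 min at 37 °C. Stopped on ice, stained for CD63/IgE/CD203c/CD45 (20 min, 4 °C), RBC-lysed, and read by flow cytometry. IgE+ basophils gated, CD63+ scored; IC50 from sigmoidal fit of % inhibition.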

[18] = target: Voltage-dependent L-type calcium channel subunit alpha-1C (Homo sapiens, UniProt Q13936); assay: Inhibition of Cav1.2 (unknown origin)
Voltage-dependent L-type calcium channel subunit alpha-1C, sequence (Q13936 whole entry): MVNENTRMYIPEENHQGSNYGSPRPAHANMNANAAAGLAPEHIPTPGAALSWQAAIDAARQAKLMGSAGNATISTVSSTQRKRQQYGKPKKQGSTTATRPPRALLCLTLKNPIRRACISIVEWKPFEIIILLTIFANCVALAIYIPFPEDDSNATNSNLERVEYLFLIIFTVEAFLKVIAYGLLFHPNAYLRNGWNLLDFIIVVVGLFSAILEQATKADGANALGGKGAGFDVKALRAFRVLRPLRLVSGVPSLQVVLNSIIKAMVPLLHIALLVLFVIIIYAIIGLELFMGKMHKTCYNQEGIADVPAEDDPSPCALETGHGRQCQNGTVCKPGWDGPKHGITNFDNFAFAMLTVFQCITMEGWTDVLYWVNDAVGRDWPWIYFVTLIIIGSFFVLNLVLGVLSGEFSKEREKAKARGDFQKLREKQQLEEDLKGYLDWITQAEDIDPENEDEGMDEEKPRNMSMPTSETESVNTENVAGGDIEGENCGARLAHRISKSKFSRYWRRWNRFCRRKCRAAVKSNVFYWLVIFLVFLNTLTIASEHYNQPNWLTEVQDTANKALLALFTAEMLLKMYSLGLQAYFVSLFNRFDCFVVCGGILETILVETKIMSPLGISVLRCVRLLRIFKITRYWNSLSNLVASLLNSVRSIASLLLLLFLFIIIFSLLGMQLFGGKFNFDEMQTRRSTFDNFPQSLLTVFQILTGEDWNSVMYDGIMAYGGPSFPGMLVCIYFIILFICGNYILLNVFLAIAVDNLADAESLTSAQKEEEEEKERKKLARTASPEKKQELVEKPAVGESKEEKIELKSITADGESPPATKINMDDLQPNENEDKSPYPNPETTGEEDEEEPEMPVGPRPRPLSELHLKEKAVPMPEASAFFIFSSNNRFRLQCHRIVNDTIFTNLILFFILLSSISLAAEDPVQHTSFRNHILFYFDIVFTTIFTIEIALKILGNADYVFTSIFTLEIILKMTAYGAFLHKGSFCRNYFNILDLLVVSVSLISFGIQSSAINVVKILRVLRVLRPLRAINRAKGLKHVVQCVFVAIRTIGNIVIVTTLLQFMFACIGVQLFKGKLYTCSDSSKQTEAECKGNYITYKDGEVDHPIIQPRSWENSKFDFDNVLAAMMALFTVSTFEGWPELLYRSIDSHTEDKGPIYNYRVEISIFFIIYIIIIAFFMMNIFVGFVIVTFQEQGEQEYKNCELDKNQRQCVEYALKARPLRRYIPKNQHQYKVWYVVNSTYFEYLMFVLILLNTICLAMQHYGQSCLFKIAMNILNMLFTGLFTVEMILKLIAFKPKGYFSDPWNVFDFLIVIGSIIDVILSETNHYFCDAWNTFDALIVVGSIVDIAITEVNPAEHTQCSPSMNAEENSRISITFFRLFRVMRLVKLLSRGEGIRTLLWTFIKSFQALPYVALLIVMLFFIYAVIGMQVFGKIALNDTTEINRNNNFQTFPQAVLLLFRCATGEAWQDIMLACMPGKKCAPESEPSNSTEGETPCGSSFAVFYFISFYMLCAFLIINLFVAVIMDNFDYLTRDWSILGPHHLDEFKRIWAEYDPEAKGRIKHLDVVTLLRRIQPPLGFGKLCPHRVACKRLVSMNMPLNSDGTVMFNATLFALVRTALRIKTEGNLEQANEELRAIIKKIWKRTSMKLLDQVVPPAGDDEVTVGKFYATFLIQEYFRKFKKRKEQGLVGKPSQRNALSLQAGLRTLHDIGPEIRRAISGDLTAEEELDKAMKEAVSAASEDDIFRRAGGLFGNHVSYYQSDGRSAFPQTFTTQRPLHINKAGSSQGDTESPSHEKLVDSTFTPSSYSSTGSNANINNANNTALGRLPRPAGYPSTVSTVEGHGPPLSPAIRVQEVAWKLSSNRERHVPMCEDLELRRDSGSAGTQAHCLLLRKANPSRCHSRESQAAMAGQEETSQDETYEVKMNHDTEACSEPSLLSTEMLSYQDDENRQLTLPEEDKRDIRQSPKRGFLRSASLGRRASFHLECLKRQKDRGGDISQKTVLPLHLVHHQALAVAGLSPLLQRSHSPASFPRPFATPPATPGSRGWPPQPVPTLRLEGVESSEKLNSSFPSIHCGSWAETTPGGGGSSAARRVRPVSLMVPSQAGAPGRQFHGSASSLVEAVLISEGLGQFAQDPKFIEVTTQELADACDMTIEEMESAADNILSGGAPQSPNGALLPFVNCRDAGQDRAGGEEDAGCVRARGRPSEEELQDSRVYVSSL

[19] = Solubility of compound in stimulated intestinal fluid; type: physicochemical; details: simulated intestinal fluid
[20] = Volume of distribution in Wistar Han rat; type: ADME; details: in vivo
[21] = target: PI3-kinase p110-delta/p85-alpha (Homo sapiens, UniProt O00329); assay: Inhibition of N-terminal His6-tagged recombinant full length human p110delta/untagged recombinant full length human p85alpha expressed in baculovirus infected Sf21 insect cells using PIP2 as substrate preincubated for 15 mins followed by substrate addition and measured after 1 hr by HTRF assay
PI3-kinase p110-delta/p85-alpha, sequence (P27986 whole entry, one chain of several): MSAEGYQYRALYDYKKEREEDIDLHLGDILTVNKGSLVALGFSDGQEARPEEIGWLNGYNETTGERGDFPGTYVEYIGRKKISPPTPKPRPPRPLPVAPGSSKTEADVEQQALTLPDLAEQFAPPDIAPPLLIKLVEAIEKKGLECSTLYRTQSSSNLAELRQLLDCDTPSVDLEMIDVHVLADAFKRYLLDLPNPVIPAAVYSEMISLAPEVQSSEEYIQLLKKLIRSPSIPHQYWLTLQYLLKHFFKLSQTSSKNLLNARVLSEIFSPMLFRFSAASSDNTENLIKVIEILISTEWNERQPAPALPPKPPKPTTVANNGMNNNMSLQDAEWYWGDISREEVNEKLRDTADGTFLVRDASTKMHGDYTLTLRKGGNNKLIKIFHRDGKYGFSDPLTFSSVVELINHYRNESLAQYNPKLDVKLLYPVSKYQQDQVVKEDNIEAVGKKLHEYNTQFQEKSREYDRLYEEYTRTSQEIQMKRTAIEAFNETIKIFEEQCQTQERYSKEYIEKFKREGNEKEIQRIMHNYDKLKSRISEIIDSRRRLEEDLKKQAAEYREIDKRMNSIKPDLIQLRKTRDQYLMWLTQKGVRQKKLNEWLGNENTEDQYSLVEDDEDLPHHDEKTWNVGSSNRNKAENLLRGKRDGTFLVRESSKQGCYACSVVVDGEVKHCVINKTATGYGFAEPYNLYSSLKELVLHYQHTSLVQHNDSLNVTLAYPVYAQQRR

[22] = Plasma clearance in Beagle dog at 0.25 mg/kg, iv or 0.5 mg/kg, po; type: ADME, organism-based, Canis lupus familiaris

CCn1c(-c2cnc(C)nc2)nc2c(N[C@H]3CCN(C(=O)C4CC4)C3)ncnc21
fCmax [1]: 16 µM | pKa [2]: 3.06 | CL [3]: 6.2 mL/min/kg | half-life [4]: 4.3 h | concentration [5]: 0.014 µM | Cmax [6]: 33 µM | AUC [7]: 133 µM·h | fCmin [8]: 52 nM | solubility [9]: 15 mg/mL (≈ 38.2 mM) | Vd [10]: 1.5 L/kg | efflux ratio (P-gp (MDR1)): 16 | fraction unbound [11]: 0.9 | CLint scaled [12]: < 2 mL/min/kg | CLint scaled [13]: < 2 mL/min/kg | CL [14]: 10 mL/min/kg | Activity (Rattus norvegicus): 50% | Papp [15]: 22 ×10⁻⁶ cm/s | efflux ratio (BCRP): 5 | IC50 [16]: 6.6 nM | IC50 [17]: 50 nM | IC50 [18]: > 50000 nM | solubility [19]: 14 mg/mL (≈ 35.7 mM) | Vd [20]: 1 L/kg | IC50 [21]: 1.6 nM | clearance [22]: 4.3 mL/min/kg
